Experimental data published in ChEMBL document CHEMBL1629526, “4-[1-(Substituted aryl/alkyl carbonyl)-benzoimidazol-2-yl]-benzenesulfonic acids: synthesis, antimicrobial activity, QSAR studies, and antiviral evaluation” (Eur J Med Chem, 2010).
≈ marks a conversion by molar mass, not a printed value.

Assays:
[1] = Cytotoxicity against human HeLa cells assessed as altered cell morphology; assay type: cell-based
In short: (§1)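 Uninfected cell cultures run alongside the antiviral assays, exposed to serial compound dilutions and incubated at 37 °C for 2–4 days. Toxicity was scored microscopically and reported as the minimum cytotoxic concentration (MCC), the lowest concentration causing a detectable change in normal cell morphology.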

Staphylococcus aureus = test: Antimicrobial activity against Staphylococcus aureus after 24 hrs by tube dilution method; assay type: functional
Human alphaherpesvirus 1 [2] = test: Antiviral activity against thymidine kinase deficient acyclovir-resistant Herpes simplex virus 1 KOS infected in HEL cells assessed as inhibition of virus induced cytopathicity after 2 to 4 days by MTS assay; assay type: functional, organism-based; settings: Human alphaherpesvirus 1, KOS
Bacillus subtilis = test: Antimicrobial activity against Bacillus subtilis after 24 hrs by tube dilution method; assay type: functional
In short: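 Serial dilutions in double-strength nutrient broth (I.P.) with ciprofloxacin as reference, tube dilution, incubated 37 °C for 24 h. MIC is the lowest concentration that inhibited growth.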

Coxsackievirus B4 [3] = test: Antiviral activity against coxsackievirus B4 infected in human HeLa cells assessed as inhibition of virus induced cytopathicity after 2 to 4 days by MTS assay; assay type: functional, organism-based; settings: Enterovirus B
[4] = system: Mammalian orthoreovirus 1; test: Antiviral activity against Reovirus 1 virus infected in african green monkey Vero cells assessed as inhibition of virus induced cytopathicity after 2 to 4 days by MTS assay; assay type: functional, organism-based; settings: Mammalian orthoreovirus 1, Vero
MDCK = test: Cytotoxicity against MDCK cells assessed as cell viability by MTS assay; assay type: cell-based, Canis lupus familiaris; settings: dog, mdck
In short: (§2)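 Uninfected cultures were run in parallel with the antiviral assays. Viability was read by colorimetric formazan MTS assay.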

Human alphaherpesvirus 2 = test: Antiviral activity against Herpes simplex virus 2 G infected in HEL cells assessed as inhibition of virus induced cytopathicity after 2 to 4 days by MTS assay; assay type: functional, organism-based; settings: Human alphaherpesvirus 2, strain G
[5] = Cytotoxicity against cat CRFK cells assessed as cell viability by MTS assay; assay type: cell-based, Felis catus; settings: crfk; in short: as §2
[6] = system: Vesicular stomatitis virus; test: Antiviral activity against Vesicular stomatitis virus infected in HEL cells assessed as inhibition of virus induced cytopathicity after 2 to 4 days by MTS assay; assay type: functional, organism-based
[7] = Cytotoxicity against MDCK cells assessed as altered cell morphology; assay type: cell-based, Canis lupus familiaris; settings: dog; in short: as §1
Candida albicans = test: Antimicrobial activity against Candida albicans after 48 hrs by tube dilution method; assay type: functional
[8] = system: Vesicular stomatitis virus; test: Antiviral activity against Vesicular stomatitis virus infected in human HeLa cells assessed as inhibition of virus induced cytopathicity after 2 to 4 days by MTS assay; assay type: functional, organism-based
Aspergillus niger = test: Antimicrobial activity against Aspergillus niger after 7 days by tube dilution method; assay type: functional; settings: 168 h
[9] = Cytotoxicity against african green monkey Vero cells assessed as altered cell morphology; assay type: cell-based; settings: chlorocebus sabaeus; in short: as §1
Coxsackievirus B4 [10] = test: Antiviral activity against coxsackievirus B4 infected in human HeLa cells assessed as inhibition of virus induced cytopathicity by visual scoring of CPE; assay type: functional, organism-based; settings: Enterovirus B
Influenza B virus [11] = test: Antiviral activity against Influenza B virus infected in MDCK cells assessed as inhibition of virus induced cytopathicity by visual scoring of CPE; assay type: functional, organism-based
Influenza A virus [12] = test: Antiviral activity against Influenza A H3N2 virus subtype infected in MDCK cells assessed as inhibition of virus induced cytopathicity after 2 to 4 days by MTS assay; assay type: functional, organism-based
[13] = system: Respiratory syncytial virus; test: Antiviral activity against Respiratory syncytial virus infected in human HeLa cells assessed as inhibition of virus induced cytopathicity after 2 to 4 days by MTS assay; assay type: functional, organism-based
Vaccinia virus = test: Antiviral activity against Vaccinia virus infected in HEL cells assessed as inhibition of virus induced cytopathicity after 2 to 4 days by MTS assay; assay type: functional, organism-based; settings: Orthopoxvirus vaccinia
Influenza B virus [14] = test: Antiviral activity against Influenza B virus infected in MDCK cells assessed as inhibition of virus induced cytopathicity after 2 to 4 days by MTS assay; assay type: functional, organism-based
Sindbis virus = test: Antiviral activity against Sindbis virus infected in african green monkey Vero cells assessed as inhibition of virus induced cytopathicity after 2 to 4 days by MTS assay; assay type: functional, organism-based
Human alphaherpesvirus 1 [15] = test: Antiviral activity against Herpes simplex virus 1 KOS infected in HEL cells assessed as inhibition of virus induced cytopathicity after 2 to 4 days by MTS assay; assay type: functional, organism-based; settings: Human alphaherpesvirus 1, KOS
Felid alphaherpesvirus 1 = test: Antiviral activity against Feline herpesvirus 1 infected in cat CRFK cells assessed as inhibition of virus induced cytopathicity after 2 to 4 days by MTS assay; assay type: functional, organism-based; settings: Felid alphaherpesvirus 1, CRFK
[16] = system: Vesicular stomatitis virus; test: Antiviral activity against Vesicular stomatitis virus infected in human HeLa cells assessed as inhibition of virus induced cytopathicity by visual scoring of CPE; assay type: functional, organism-based
Feline coronavirus = test: Antiviral activity against Feline coronavirus infected in cat CRFK cells assessed as inhibition of virus induced cytopathicity after 2 to 4 days by MTS assay; assay type: functional, organism-based; settings: Alphacoronavirus 1, CRFK
Escherichia coli = test: Antimicrobial activity against Escherichia coli after 24 hrs by tube dilution method; assay type: functional
Coxsackievirus B4 [17] = test: Antiviral activity against Coxsackie virus B4 infected in african green monkey Vero cells assessed as inhibition of virus induced cytopathicity after 2 to 4 days by MTS assay; assay type: functional, organism-based; settings: Enterovirus B
Punta Toro virus = test: Antiviral activity against Punta Toro virus infected in african green monkey Vero cells assessed as inhibition of virus induced cytopathicity after 2 to 4 days by MTS assay; assay type: functional, organism-based
Influenza A virus [18] = test: Antiviral activity against Influenza A H3N2 virus subtype infected in MDCK cells assessed as inhibition of virus induced cytopathicity by visual scoring of CPE; assay type: functional, organism-based
HeLa = test: Cytotoxicity against human HeLa cells assessed as cell viability by MTS assay; assay type: cell-based; settings: hela; in short: as §2
Human respirovirus 3 = test: Antiviral activity against parainfluenza-3 virus infected in african green monkey Vero cells assessed as inhibition of virus induced cytopathicity after 2 to 4 days by MTS assay; assay type: functional, organism-based; settings: Human respirovirus 3, Vero
[19] = system: Respiratory syncytial virus; test: Antiviral activity against Respiratory syncytial virus infected in human HeLa cells assessed as inhibition of virus induced cytopathicity by visual scoring of CPE; assay type: functional, organism-based
[20] = Cytotoxicity against human HEL cells assessed as altered cell morphology; assay type: cell-based; in short: as §1

| SMILES | MCC [1] | MBC (Staphylococcus aureus) | EC50 (Human alphaherpesvirus 1 [2]) | MBC (Bacillus subtilis) | EC50 (Coxsackievirus B4 [3]) | EC50 [4] | CC50 (MDCK) | EC50 (Human alphaherpesvirus 2) | CC50 [5] | EC50 [6] | MCC [7] | MFC (Candida albicans) | EC50 [8] | MFC (Aspergillus niger) | MCC [9] | EC50 (Coxsackievirus B4 [10]) | EC50 (Influenza B virus [11]) | EC50 (Influenza A virus [12]) | EC50 [13] | EC50 (Vaccinia virus) | further results |
| --- | --- | --- | --- | --- | --- | --- | --- | --- | --- | --- | --- | --- | --- | --- | --- | --- | --- | --- | --- | --- | --- |
| CCCCCCCCCCCCCCCC(=O)n1c(-c2ccc(S(=O)(=O)O)cc2)nc2ccccc21 | > 100 µg/mL | 6.25 µg/mL (≈ 12.2 µM) | > 100 µg/mL | 12.5 µg/mL (≈ 24.4 µM) | > 100 µg/mL | > 100 µg/mL | > 100 µg/mL | > 100 µg/mL | > 100 µg/mL | > 100 µg/mL | > 100 µg/mL | > 50 µg/mL | > 100 µg/mL | > 50 µg/mL | > 100 µg/mL | > 100 µg/mL | > 100 µg/mL | > 100 µg/mL | > 100 µg/mL | > 100 µg/mL | EC50 (Influenza B virus [14]): > 100 µg/mL; EC50 (Sindbis virus): > 100 µg/mL; EC50 (Human alphaherpesvirus 1 [15]): > 100 µg/mL; EC50 (Felid alphaherpesvirus 1): > 100 µg/mL; EC50 [16]: > 100 µg/mL; EC50 (Feline coronavirus): > 100 µg/mL; MBC (Escherichia coli): 12.5 µg/mL (≈ 24.4 µM); EC50 (Coxsackievirus B4 [17]): > 100 µg/mL; EC50 (Punta Toro virus): > 100 µg/mL; EC50 (Influenza A virus [18]): > 100 µg/mL; CC50 (HeLa): > 100 µg/mL; EC50 (Human respirovirus 3): > 100 µg/mL; EC50 [19]: > 100 µg/mL; MCC [20]: > 100 µg/mL |
| C=C(C)C(=O)n1c(-c2ccc(S(=O)(=O)O)cc2)nc2ccccc21 | > 100 µg/mL | 6.25 µg/mL (≈ 18.3 µM) | > 100 µg/mL | 12.5 µg/mL (≈ 36.5 µM) | > 100 µg/mL | > 100 µg/mL | > 100 µg/mL | > 100 µg/mL | > 100 µg/mL | > 100 µg/mL | > 100 µg/mL | > 50 µg/mL | > 100 µg/mL | > 50 µg/mL | > 100 µg/mL | > 100 µg/mL | > 100 µg/mL | > 100 µg/mL | > 100 µg/mL | > 100 µg/mL | EC50 (Influenza B virus [14]): > 100 µg/mL; EC50 (Sindbis virus): > 100 µg/mL; EC50 (Human alphaherpesvirus 1 [15]): > 100 µg/mL; EC50 (Felid alphaherpesvirus 1): > 100 µg/mL; EC50 [16]: > 100 µg/mL; EC50 (Feline coronavirus): > 100 µg/mL; MBC (Escherichia coli): 12.5 µg/mL (≈ 36.5 µM); EC50 (Coxsackievirus B4 [17]): > 100 µg/mL; EC50 (Punta Toro virus): > 100 µg/mL; EC50 (Influenza A virus [18]): > 100 µg/mL; CC50 (HeLa): > 100 µg/mL; EC50 (Human respirovirus 3): > 100 µg/mL; EC50 [19]: > 100 µg/mL; MCC [20]: > 100 µg/mL |
| O=C(c1cccnc1)n1c(-c2ccc(S(=O)(=O)O)cc2)nc2ccccc21 | > 100 µg/mL | 12.5 µg/mL (≈ 32.9 µM) | > 100 µg/mL | > 50 µg/mL | > 100 µg/mL | > 100 µg/mL | > 100 µg/mL | > 100 µg/mL | > 100 µg/mL | > 100 µg/mL | > 100 µg/mL | > 50 µg/mL | > 100 µg/mL | > 50 µg/mL | > 100 µg/mL | > 100 µg/mL | > 100 µg/mL | > 100 µg/mL | > 100 µg/mL | > 100 µg/mL | EC50 (Influenza B virus [14]): > 100 µg/mL; EC50 (Sindbis virus): > 100 µg/mL; EC50 (Human alphaherpesvirus 1 [15]): > 100 µg/mL; EC50 (Felid alphaherpesvirus 1): > 100 µg/mL; EC50 [16]: > 100 µg/mL; EC50 (Feline coronavirus): > 100 µg/mL; MBC (Escherichia coli): 1.56 µg/mL (≈ 4.11 µM); EC50 (Coxsackievirus B4 [17]): > 100 µg/mL; EC50 (Punta Toro virus): > 100 µg/mL; EC50 (Influenza A virus [18]): > 100 µg/mL; CC50 (HeLa): > 100 µg/mL; EC50 (Human respirovirus 3): > 100 µg/mL; EC50 [19]: > 100 µg/mL; MCC [20]: > 100 µg/mL |
| CCCCC(=O)n1c(-c2ccc(S(=O)(=O)O)cc2)nc2ccccc21 | > 100 µg/mL | 6.25 µg/mL (≈ 17.4 µM) | > 100 µg/mL | 6.25 µg/mL (≈ 17.4 µM) | > 100 µg/mL | > 100 µg/mL | > 100 µg/mL | > 100 µg/mL | > 100 µg/mL | > 100 µg/mL | > 100 µg/mL | 12.5 µg/mL (≈ 34.9 µM) | > 100 µg/mL | > 50 µg/mL | > 100 µg/mL | > 100 µg/mL | > 100 µg/mL | > 100 µg/mL | > 100 µg/mL | > 100 µg/mL | EC50 (Influenza B virus [14]): > 100 µg/mL; EC50 (Sindbis virus): > 100 µg/mL; EC50 (Human alphaherpesvirus 1 [15]): > 100 µg/mL; EC50 (Felid alphaherpesvirus 1): > 100 µg/mL; EC50 [16]: > 100 µg/mL; EC50 (Feline coronavirus): > 100 µg/mL; MBC (Escherichia coli): 6.25 µg/mL (≈ 17.4 µM); EC50 (Coxsackievirus B4 [17]): > 100 µg/mL; EC50 (Punta Toro virus): > 100 µg/mL; EC50 (Influenza A virus [18]): > 100 µg/mL; CC50 (HeLa): > 100 µg/mL; EC50 (Human respirovirus 3): > 100 µg/mL; EC50 [19]: > 100 µg/mL; MCC [20]: > 100 µg/mL |
